This note sets out measurements from ChEMBL document CHEMBL4130563, “Structure-Based Design and Synthesis of New Estrane-Pyridine Derivatives as Cytochrome P450 (CYP) 1B1 Inhibitors” (ACS Med Chem Lett, 2017).

Data set [1] concerns the target T1, CYP1B1 (Homo sapiens, UniProt Q16678).
T1 sequence (Q16678 whole entry): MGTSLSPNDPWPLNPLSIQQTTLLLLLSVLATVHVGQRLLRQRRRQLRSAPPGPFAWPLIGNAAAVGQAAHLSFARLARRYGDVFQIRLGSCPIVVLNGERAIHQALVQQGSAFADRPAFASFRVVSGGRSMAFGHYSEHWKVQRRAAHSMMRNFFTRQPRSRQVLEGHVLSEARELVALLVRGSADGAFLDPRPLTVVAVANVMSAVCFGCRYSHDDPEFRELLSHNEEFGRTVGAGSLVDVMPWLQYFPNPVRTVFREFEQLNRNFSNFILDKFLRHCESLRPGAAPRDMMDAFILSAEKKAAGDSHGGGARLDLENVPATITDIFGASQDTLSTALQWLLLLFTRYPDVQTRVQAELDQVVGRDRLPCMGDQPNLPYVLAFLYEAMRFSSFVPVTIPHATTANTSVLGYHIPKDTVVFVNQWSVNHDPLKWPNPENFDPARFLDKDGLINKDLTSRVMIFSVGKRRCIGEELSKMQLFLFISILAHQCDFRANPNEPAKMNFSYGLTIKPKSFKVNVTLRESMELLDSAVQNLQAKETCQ
Put plainly: Inhibition of recombinant human CYP1B1 expressed in supersomes coexpressing P450 reductase at 0.3 uM using 7-ethyl-O-resorufin as substrate after 45 mins in presence of NADPH by fluorescence assay relative to control. Conditions: probe 7-ethyl-O-resorufin.

Data set [2] can be described thus: Drug metabolism in rat plasma assessed as 2-(3-pyridinyl)-3-hydroxy-estra-1,3,5(10)-trien-17-one formation at 2 mg/kg, sc administered as single dose measured at 2 hrs post dose by LC-MS analysis. The settings on record: in vivo. It is filed as ADME, organism-based. Put shortly:
(§1)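 Rats given one subcutaneous injection of the 17β-alcohol parent at 2.0 mg/kg (0.66 mg in PG:DMSO 92:8). Plasma levels of the parent and of its 17-keto metabolite were followed over time. AUC (ng.h/mL) was calculated for each species and for the two combined.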

Data set [3] in a line: Drug uptake in rat plasma at 2 mg/kg, sc administered as single dose measured at 2 hrs post dose by LC-MS analysis. It is filed as ADME, organism-based. The essentials:
as §1

A short description of data set [4]: AUC (0 to 24 hrs) in rat plasma at 2 mg/kg, sc administered as single dose measured at 2 hrs post dose by LC-MS analysis. The data set is classed as ADME, organism-based. The arrangement: time < 24 hr, dose 2 mg/kg, route subcutaneous. Put shortly: as §1
Another data set relates to Rattus norvegicus. Briefly: AUC (0 to 24 hrs) in rat plasma assessed as 2-(3-pyridinyl)-3-hydroxy-estra-1,3,5(10)-trien-17-one level at 2 mg/kg, sc administered as single dose measured at 2 hrs post dose by LC-MS analysis. The arrangement: dose 2 mg/kg, time < 24 hr, route subcutaneous. Conditions: in vivo. It is filed as ADME, organism-based. The essentials:
as §1

A further data set has as its target T2, Cytochrome P450 1B1 (Homo sapiens, UniProt Q16678).
T2 sequence (Q16678 whole entry): T1 sequence (Q16678 whole entry)
Put plainly: Inhibition of recombinant human CYP1B1 expressed in supersomes coexpressing P450 reductase using 7-ethyl-O-resorufin as substrate after 45 mins in presence of NADPH by fluorescence assay.

Data set [5] deals with T1, CYP1B1. Put plainly: Potency index, ratio of alpha-naphthoflavone IC50 to compound IC50 for inhibition of recombinant human CYP1B1 expressed in supersomes coexpressing P450 reductase. The settings on record: read-out: Ratio IC50. The essentials: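 EROD assay on recombinant human CYP1B1 with NADPH as cofactor. Resorufin ethyl ether is the substrate, and conversion to resorufin is read by fluorescence.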

In the case of `C[C@]12CC[C@@H]3c4ccc(-c5ccncc5)cc4CC[C@H]3[C@@H]1CC[C@@H]2O`, the inhibition (in general, how much of the control response was suppressed) at 0.75 h, 0.3 µM at CYP1B1 [1] was 19.5%.

As to `C[C@]12CC[C@@H]3c4ccc(-c5cccnc5)cc4CC[C@H]3[C@@H]1CCC2=O`, on CYP1B1 [1], the inhibition at 0.75 h, 0.3 µM was determined as 28.2%.

`C[C@]12CC[C@@H]3c4cc(-c5cccnc5)c(O)cc4CC[C@H]3[C@@H]1CC[C@@H]2O`: the Drug metabolism in data set [2] amounted to 7 ng/mL. For the same molecule, the concentration at 2 h in data set [3] turned out to be 4 ng/mL. Moreover, in data set [4], the AUC(0-t) (in general, the area under the concentration-time curve up to a stated or last time point) at 24 h stood at 12.8 ng·h/mL. Moreover, in the data set with Rattus norvegicus, the AUC (as a rule, concentration integrated over time) is 33.2 ng·h/mL. In addition, on CYP1B1 [1], the inhibition at 0.75 h, 0.3 µM came out at 85.4%. On Cytochrome P450 1B1, the IC50 (as a rule, the concentration that inhibits the measured activity by half) amounted to 11 nM. Moreover, the selectivity ratio at CYP1B1 [5] came out at 7.5.

Take `C[C@]12CC[C@@H]3c4cc(-c5cccnc5)c(O)cc4CC[C@H]3[C@@H]1CCC2=O`: at CYP1B1 [1], the inhibition at 0.75 h, 0.3 µM turned out to be 37.8%. Besides, the IC50 at Cytochrome P450 1B1 came to 63 nM.

Turning to `C[C@]12CC[C@@H]3c4ccc(O)cc4CC[C@H]3[C@@H]1CC[C@@H]2O` [ESTRADIOL], the inhibition at 0.75 h, 0.3 µM on CYP1B1 [1] turned out to be 12.4%.

For the molecule `C[C@]12CC[C@@H]3c4cc(-c5ccncc5)c(O)cc4CC[C@H]3[C@@H]1CC[C@@H]2O`, on CYP1B1 [1], the inhibition at 0.75 h, 0.3 µM came out at 87.4%. Also, on Cytochrome P450 1B1, the IC50 was 32 nM. For the same molecule, the selectivity ratio on CYP1B1 [5] was found to be 2.5.

Take `C[C@]12CC[C@@H]3c4ccc(O)c(-c5cccnc5)c4CC[C@H]3[C@@H]1CCC2=O`: on CYP1B1 [1], the inhibition at 0.75 h, 0.3 µM was 14%.

Take `C[C@]12CC[C@@H]3c4ccc(O)c(-c5ccncc5)c4CC[C@H]3[C@@H]1CCC2=O`: at CYP1B1 [1], the inhibition at 0.75 h, 0.3 µM amounted to 16.9%.

For `C[C@]12CC[C@@H]3c4ccc(-c5cccnc5)cc4CC[C@H]3[C@@H]1CC[C@@H]2O`, the inhibition at 0.75 h, 0.3 µM at CYP1B1 [1] worked out at 19.6%.

Consider `C[C@]12CC[C@@H]3c4ccc(O)c(-c5ccncc5)c4CC[C@H]3[C@@H]1CC[C@@H]2O`, for which the inhibition at 0.75 h, 0.3 µM at CYP1B1 [1] was 20.9%.

As for `C[C@]12CC[C@@H]3c4ccc(O)c(-c5cccnc5)c4CC[C@H]3[C@@H]1CC[C@@H]2O`, the inhibition at 0.75 h, 0.3 µM on CYP1B1 [1] turned out to be 28.9%.

Turning to `C[C@]12CC[C@@H]3c4cc(-c5ccncc5)c(O)cc4CC[C@H]3[C@@H]1CCC2=O`, the inhibition at 0.75 h, 0.3 µM on CYP1B1 [1] came to 21.3%. At Cytochrome P450 1B1, the concentration for half-maximal inhibition (IC50) is 120 nM.

Take `C[C@]12CC[C@@H]3c4ccc(-c5ccncc5)cc4CC[C@H]3[C@@H]1CCC2=O`: at CYP1B1 [1], the inhibition at 0.75 h, 0.3 µM is 6.1%.

On to `O=c1cc(-c2ccccc2)oc2c1ccc1ccccc12` [ALPHA-NAPHTHOFLAVONE], for which, on CYP1B1 [1], the inhibition at 0.75 h, 0.3 µM is 94%.

Take `C[C@]12CC[C@@H]3c4ccc(S)cc4CC[C@H]3[C@@H]1CCC2=O`: at CYP1B1 [1], the inhibition at 0.75 h, 0.3 µM is 13.3%.
